Cardio protect = cardioprotection against H2O2-induced cell death, primary screen, uHTS, H9c2 cells, ATPLite luminescence | 360,000 compounds, 0.63% hits | H9c2 cardiomyocytes, H2O2 injury protection, 2 h | protection from H2O2 cell death, % at 20 µM;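 active means compounds giving at least 50% protection of heart cells from peroxide-induced death in the single-dose screen, raw or plate-pattern-corrected value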;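 further: 0% = DMSO wells with peroxide and 100% = DMSO wells without peroxide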
MT1-MMP act inh = blockers of MT1-MMP proenzyme processing, primary screen, HT1080 RFP-PRO-GFP cells, GFP/RFP fluorescence; GFP/RFP ratio change, % at 20 µM; Matrix metalloproteinase-14 (Homo sapiens), P50281; GFP/RFP ratio fluorescence, overnight; percent of plate control window, DMSO zero; 360,000 compounds, 0.061% hits; AID 651647, 2012;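 active means GFP/RFP ratio change of at least 30% with cell ATP level not reduced by more than half and red fluorescence within 50% of control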
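Material: RFP-PRO-GFP reporter HT1080 cells. Dosing: single-point 20 µM compound, 1% DMSO. Controls: DMSO and RFP-L50D-GFP cell wells. Timing: cells overnight before dosing, compound overnight, 37 °C, 5% CO2. Measure: GFP/RFP fluorescence ratio.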
DAGLB inhibitor = DAGLB lipase inhibitors, primary screen, biochemical, fluorescence, HTS. inhibition, % at 5.17 µM. 340,000 compounds, 0.059% hits. AID 504411, 2011. HEK293T DAGLB membrane lysate, EnzChek fluorogenic substrate; in the data active means inhibition above about 34%;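 further: 0% = enzyme with vehicle and 100% = wells lacking enzyme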
Target sequence (Q8NCG7 whole entry, looked up): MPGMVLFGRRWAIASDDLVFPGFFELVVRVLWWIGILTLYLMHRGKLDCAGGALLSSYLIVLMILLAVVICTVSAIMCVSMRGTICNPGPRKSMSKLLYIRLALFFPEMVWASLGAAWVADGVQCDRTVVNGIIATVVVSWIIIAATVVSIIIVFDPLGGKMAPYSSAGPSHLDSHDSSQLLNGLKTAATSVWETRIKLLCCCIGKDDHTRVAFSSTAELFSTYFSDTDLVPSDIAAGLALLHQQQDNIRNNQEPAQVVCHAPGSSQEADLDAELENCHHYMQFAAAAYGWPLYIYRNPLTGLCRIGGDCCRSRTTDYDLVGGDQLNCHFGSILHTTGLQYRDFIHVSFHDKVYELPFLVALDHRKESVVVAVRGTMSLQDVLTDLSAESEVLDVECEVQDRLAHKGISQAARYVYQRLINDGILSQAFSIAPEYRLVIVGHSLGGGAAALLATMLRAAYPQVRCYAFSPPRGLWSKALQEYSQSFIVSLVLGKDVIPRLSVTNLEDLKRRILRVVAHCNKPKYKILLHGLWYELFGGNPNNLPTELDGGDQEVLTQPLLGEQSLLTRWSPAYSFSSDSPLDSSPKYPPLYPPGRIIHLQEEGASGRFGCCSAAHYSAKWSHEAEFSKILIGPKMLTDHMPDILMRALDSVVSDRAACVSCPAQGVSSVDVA
Tn6 DDE FP = inhibitors of Tn6 peptide binding to fibrin DD(E), primary screen, biochemical, fluorescence polarization, human fibrin, Tn6 probe; Fibrinogen beta chain (Homo sapiens), P02675; Fibrin DD(E) TRITC-Tn6 fluorescence polarization displacement; inhibition, % at 8.3 µM; 370,000 compounds, 0.21% hits;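 active means inhibition above a per-campaign cutoff: mean of compounds within control limits plus 3 SD, cut at about 15% in these data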;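 further: 0% = median of all compound wells on the plate and 100% = blocking peptide control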
DDE Tn7 FP inh = inhibitors of Tn7 peptide binding to fibrin DD(E), primary screen, biochemical, fluorescence polarization, human fibrin, Tn7 probe; Fibrinogen beta chain (Homo sapiens), P02675; FP displacement of FITC-Tn7 peptide from fibrin DD(E); 0% = median of compound wells per plate; inhibition, % at 8.3 µM; 370,000 compounds, 0.13% hits;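 active means inhibition above the mean of compounds falling within the control limits plus 3 SD of them, cut at about 14% in these data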;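 further: 0% = plate median of compound wells and 100% = 10 µM Aha-Tn7 peptide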
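Assay system: Human clot-derived fibrin DD(E) complex | Buffer or medium: Tris/NaCl/CaCl2 buffer, pH 7.8 | Repeats: One replicate per compound | Benchmarks: Aha-Tn7 high control | Measure: % inhibition scaled between sample-field median and high-control FP | Schedule: 10 min plus 3 h, room temperature | Signal: Fluorescence polarization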
H9c2 TAG inh = inhibitors of triacylglycerol accumulation, primary screen, cell-based, uHTS, fluorescence, H9c2; H9c2 cells, Nile Red lipid (TAG) fluorescence; cells loaded with 200 µM oleic acid; inhibition, % at 12.5 µM; 230,000 compounds, 0.66% hits; AID 651582, 2012;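 active means pattern-corrected inhibition of lipid staining of at least 50% with the nuclear-stain viability signal not falling by more than 50%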;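 further: 0% = DMSO wells and 100% = triacsin C control wells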
TAG conf = triacylglycerol accumulation inhibitors, retest, confirmation, cell-based, single concentration, Nile Red fluorescence, H9c2 | H9c2 lipid accumulation; cells loaded with 200 µM oleic acid | inhibition, % at 12.5 µM | shares compounds with H9c2 TAG inh | AID 651629, 2012 | 990 compounds, 71% hits;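 active means mean inhibition across replicates of 40% or more; inactive means mean inhibition below 40%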;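 further: plate controls were DMSO only wells for no effect and Triacsin C treated wells for full effect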
* hit, by the source's call. Compounds with a hit are over-represented: about 1.4% of the library has one in this group of screens.

Screening Nc1[nH]c(C(=O)c2ccccc2)c(-c2cccc3ccccc23)c1C(=O)NC1CCCCC1 returned Tn6 DDE FP -10 and DDE Tn7 FP inh -8.
`Cc1cccc(-c2ccc3[nH]c4c(c3c2)CCN2C[C@@H]([C@H](C)OC(=O)Nc3ccccc3C)[C@@H](N(C)C(=O)Nc3ccccc3C)C[C@@H]42)c1` gave Cardio protect 2, MT1-MMP act inh -5, DAGLB inhibitor -1, Tn6 DDE FP -6, DDE Tn7 FP inh 2, H9c2 TAG inh 54* and TAG conf 66*.
Screening COC(=O)[C@H](C(C)C)N(CCc1cn(Cc2ccccc2)nn1)S(=O)(=O)c1ccccc1Br returned Tn6 DDE FP -5 and DDE Tn7 FP inh 11.
CC(/C=N/NC(=O)CSc1nnc(SCc2ccc(C)cc2)s1)=C\c1ccco1 was read as Tn6 DDE FP -2 and DDE Tn7 FP inh 4.
Screening O=C(N[C@H](C(=O)N1CCC[C@H]1C(=O)NCc1ccccc1)c1ccccc1)c1ccccc1 returned Tn6 DDE FP -5 and DDE Tn7 FP inh 1.
COC(=O)[C@@H](CC(C)C)N(Cc1ccccc1)S(=O)(=O)N(Cc1ccccc1)[C@@H](CC(C)C)C(=O)OC was read as Cardio protect -10, MT1-MMP act inh 4, DAGLB inhibitor -3, Tn6 DDE FP 2, DDE Tn7 FP inh -3, H9c2 TAG inh 62* and TAG conf -19.
`COc1ccc(-c2cnnc(N/N=C/c3ccc(-c4ccc([N+](=O)[O-])cc4)o3)n2)cc1` gave Cardio protect 19, MT1-MMP act inh -3, DAGLB inhibitor -1, Tn6 DDE FP -5, DDE Tn7 FP inh -1, H9c2 TAG inh 63* and TAG conf 61*.
Screening COC(=O)[C@]12C[C@H](CC(=O)NCCc3ccccc3OC)C(=O)N(Cc3ccc4c(c3)OCO4)C1=C[C@H](C(C)(C)C)O[C@@H]2C returned Tn6 DDE FP 0 and DDE Tn7 FP inh 10.
For Cc1cccc(N2CCN(C(=O)c3c(-c4ccccc4Cl)noc3C)CC2)c1C the results were Cardio protect 7, MT1-MMP act inh -4, DAGLB inhibitor -7, Tn6 DDE FP 3, DDE Tn7 FP inh 2, H9c2 TAG inh 71* and TAG conf 66*.
For COc1ccc(-c2cc3nc(-c4ccccc4)cc(N4CCN(C(=O)c5ccsc5)CC4)n3n2)cc1 the results were Cardio protect 24, MT1-MMP act inh -6, DAGLB inhibitor -5, Tn6 DDE FP 1, DDE Tn7 FP inh -4 and H9c2 TAG inh 49.
For CN1CCCN(S(=O)(=O)c2ccc3c(c2)n(C)c(=O)c(=O)n3C)CC1 the results were Tn6 DDE FP -2 and DDE Tn7 FP inh -2.
Screening O=C(COC(=O)c1ccccc1)NCC1CCCO1 (centres undefined) returned Cardio protect -7, MT1-MMP act inh 9, DAGLB inhibitor 0, Tn6 DDE FP 7 and DDE Tn7 FP inh 2.
`COC(=O)[C@]1(C)N[C@H](c2ccc(-c3ccc(Cl)c(Cl)c3)c(OC)c2)[C@@H]2C(=O)N(C)C(=O)[C@@H]21` gave Cardio protect 3, MT1-MMP act inh 8, DAGLB inhibitor -2, Tn6 DDE FP 4, DDE Tn7 FP inh 4, H9c2 TAG inh 51* and TAG conf 36.
CC(=O)Nc1ccc(Oc2nc(-c3ccccn3)nc3ccccc23)cc1 was read as Cardio protect -3, MT1-MMP act inh -6, DAGLB inhibitor -1, Tn6 DDE FP 2, DDE Tn7 FP inh -6, H9c2 TAG inh 64* and TAG conf 3.
For COCCN1Cc2cccc(C(=O)Nc3cccc(-c4nc5ccccc5[nH]4)c3)c2C1=O the results were Cardio protect 54*, MT1-MMP act inh 10, DAGLB inhibitor 0, Tn6 DDE FP 1, DDE Tn7 FP inh -2, H9c2 TAG inh 80* and TAG conf 89*.
`COc1cc(OC)c2ccc(=O)oc2c1C(CCN1CCCC1)c1ccc(N(C)C)cc1` (centres undefined) gave Cardio protect 11, MT1-MMP act inh 0, DAGLB inhibitor 3, Tn6 DDE FP -1, DDE Tn7 FP inh -1 and H9c2 TAG inh -16.
For O=S(=O)(c1ccc(OCC(O)CNC23CC4CC(CC(C4)C2)C3)c(Cl)c1)N1CCOCC1 (centres undefined) the results were Cardio protect 5, MT1-MMP act inh -7, DAGLB inhibitor -3, Tn6 DDE FP -4, DDE Tn7 FP inh 8, H9c2 TAG inh 59* and TAG conf 31.
COC(=O)CSc1nnc(-c2cccs2)o1 was read as Tn6 DDE FP 1 and DDE Tn7 FP inh 5.
For Cc1cc(C)nc(N/N=C/c2ccccc2)n1 the results were Cardio protect 7, MT1-MMP act inh -2 and DAGLB inhibitor 2.
For Cc1c(Cl)cccc1NC(=O)CNC(=O)CCCc1nc2ccccc2c(=O)[nH]1 the results were Cardio protect 34, MT1-MMP act inh 0, DAGLB inhibitor 1, Tn6 DDE FP -4, DDE Tn7 FP inh -1 and H9c2 TAG inh 18.
For Cc1cccc2cc(C#N)c(SCC(=O)NNC(=O)Cc3ccccc3)nc12 the results were Cardio protect 1, MT1-MMP act inh -9, DAGLB inhibitor 5, Tn6 DDE FP 1, DDE Tn7 FP inh 4, H9c2 TAG inh 71* and TAG conf 98*.
Screening NCCC(=O)N1c2ccccc2Sc2ccc(Cl)cc21 returned Cardio protect -4, MT1-MMP act inh 0, DAGLB inhibitor 0, Tn6 DDE FP 1, DDE Tn7 FP inh -1, H9c2 TAG inh 68* and TAG conf 40.
CN(C)CC(c1ccc(O)cc1)C1(O)CCCCC1 (centres undefined) was read as Tn6 DDE FP 6 and DDE Tn7 FP inh 0.
